Experimental data: PMC11474258 (RSC Advances, 2024)
Values after ≈ are worked out from the molar mass of the structure shown. One block for each compound: values may come before it.

Experiments:
[1] = Spectral titration of phenol with guanidine HCl; details: calculated from the binding isotherm of phenol with guanidine HCl
Solubility of curcumin = format: physicochemical; details: in the presence of FAM-Y4R4; absorption peak at 425 nm, curcumin standard curve
[2] = UV-vis titration of curcumin with phenol; format: binding; details: isotherm at 430 nm, 1:1 model, non-linear regression
In short: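 Curcumin was spectroscopically titrated with phenol, which stands in for the tyrosine side chain. The binding isotherm was plotted from absorbance at 430 nm. Ka was fitted by nonlinear regression to a one-host-to-one-guest binding model.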

[3] = cited from earlier work
[4] = Overall binding constant of curcumin; details: average of fluorescence (tyrosine) and UV-vis (phenol) titration
[5] = concentrations up to 5 mM; cited from earlier work
A549 cells = test: MTT cell viability assay; format: cell-based; details: 18 h, triplicates, CX4 alone up to 200 μM
In short: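 A549 cells were grown in DMEM/F12 with 10% heat-inactivated FBS and 1% penicillin/streptomycin at 37 °C, 5% CO2. They were seeded at 1×10^4 cells/well and exposed in triplicate for 18 h to a range of test compound concentrations, alone or complexed with peptide. CX4 was at most 4 mM in complexes. MTT absorbance was read at 570 nm and reported as mean ± standard error, with Tukey test (P < 0.05).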

- binding energy [1]: 8.13 kcal/mol
Compound: Cl.N=C(N)N [guanidine HCl]

- solubility of curcumin when bound to the tyrosines of FAM-Y4R4 (Solubility of curcumin): 0.4 µM
- overall binding constant Ka (average of the two values) [4]: 2.38e+06 M⁻¹
Compound: COc1cc(/C=C/C(=O)CC(=O)/C=C/c2ccc(O)c(OC)c2)ccc1O [curcumin]
- Ka of curcumin to phenol [2]: 4.6e+06 M⁻¹
- solubility in water [3]: 0.03 µM (≈ 0.0111 µg/mL)

Compound: O=S(=O)(O)c1cc2c(O)c(c1)Cc1cc(S(=O)(=O)O)cc(c1O)Cc1cc(S(=O)(=O)O)cc(c1O)Cc1cc(S(=O)(=O)O)cc(c1O)C2 [CX4, p-sulfonatocalix[4]arene]
- hemolytic toxicity [5]: no hemolytic toxicity
- maximum decrease in cell viability (A549 cells): ≤ 22%
